Source: ChEMBL document CHEMBL4325900, “Antibacterial activity evaluation of synthetic novel pleuromutilin derivatives in vitro and in experimental infection mice” (2019)
Values after ≈ are worked out from the molar mass of the structure shown.

How the values were obtained:
Staphylococcus aureus [1] = experiment: Antibacterial activity against methicillin-resistant Staphylococcus aureus infected in Kunming mouse assessed as mouse survival at 40 mg/kg, ig qd treated for 3 consecutive days and measured during compound treatment relative to control; assay type: functional; conditions: po
Method in brief: (§1)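 Female Kunming mice, 22±2 g, made neutropenic with cyclophosphamide i.p., 150 mg/kg 4 days and 100 mg/kg 1 day before infection. Infected i.p. with 0.5 mL suspension of clinical MRSA isolate. Intragastric dosing at 20 or 40 mg/kg/d, starting 1 h post-infection, once daily for 3 consecutive days. Survival monitored.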

[2] = system: Staphylococcus epidermidis; experiment: Antibacterial activity against methicillin-sensitive Staphylococcus epidermidis after 24 hrs by NCCLS method; assay type: functional
Method in brief: (§2)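 Broth microdilution in Mueller-Hinton broth. Stocks at 1280 µg/mL in aqueous 10-20% DMSO, diluted to 128 µg/mL, then 2-fold serially to final 64 down to 0.125 µg/mL. Overnight MHB cultures diluted to 10^6~10^7 CFU/mL and added 1:1 to compound. Incubated 24 h at 37°C. MIC read from OD against MHB blank. Three parallels per concentration.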

Staphylococcus aureus [3] = experiment: Bactericidal activity against exponential phase of methicillin-resistant Staphylococcus aureus after 1 to 4 hrs by time kill kinetics assay; assay type: functional, organism-based
Method in brief: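 Exponential-phase S. aureus (4 h at 37°C, 120 rpm) diluted to ~2×10^7 CFU/mL in MHB and mixed 1:1 with MHB containing twice the desired compound concentration. Shaken at 37°C, 120 rpm. Samples at 1, 2, 3 and 4 h washed with PBS, diluted, spot-plated on MH agar, counted after ~18 h at 37°C as log10 CFU/mL. Triplicate, mean±s.d.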

Staphylococcus aureus [4] = experiment: Antibacterial activity against methicillin-resistant Staphylococcus aureus clinical isolates infected in ip dosed mouse assessed as reduction in bacterial infection administered 1 hr after infection and measured after 7 days; assay type: functional
Method in brief: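 Kunming mice, half male and half female, 19-23 g, 10 per group. Infected i.p. with 0.5 mL clinical MRSA isolate suspension (~10^7 CFU/mL). Single i.p. dose 1 h post-infection, five dose levels between 7.0 and 50.0 mg/kg depending on compound. Vehicle was DMSO:Tween-80:water 1:1:8, or water for valnemulin. ED50 by Probit analysis from survival after 7 days; 95% confidence ranges.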

Staphylococcus aureus [5] = experiment: Antibacterial activity against methicillin-resistant Staphylococcus aureus after 24 hrs by NCCLS method; assay type: functional; method in brief: as §2
Escherichia coli [6] = experiment: Antibacterial activity against Escherichia coli ATCC 11775 after 24 hrs by NCCLS method; assay type: functional; conditions: DSM 30083 = JCM 1649 = ATCC 11775, 24 h
Method in brief: (§3)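 Broth microdilution in Mueller-Hinton broth. Stocks at 1280 µg/mL in aqueous 10-20% DMSO were diluted to 128 µg/mL, then serially 2-fold diluted giving final concentrations of 64 down to 0.125 µg/mL. Overnight MHB cultures were diluted to 10^6~10^7 CFU/mL, and 100 µL was added per well. Plates ran 24 h at 37°C. MIC was read from OD against an MHB blank, in triplicate.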

[7] = system: Staphylococcus epidermidis; experiment: Antibacterial activity against methicillin-resistant Staphylococcus epidermidis after 24 hrs by NCCLS method; assay type: functional; method in brief: as §2
Enterococcus faecium = experiment: Antibacterial activity against Enterococcus faecium after 24 hrs by NCCLS method; assay type: functional; method in brief: as §3
Staphylococcus aureus [8] = experiment: Antibacterial activity against methicillin-resistant Staphylococcus aureus infected in Kunming mouse assessed as mouse survival at 20 mg/kg, ig qd treated for 3 consecutive days and measured up to 10 days relative to control; assay type: functional; conditions: po, 240 h; method in brief: as §1
Enterococcus faecalis = experiment: Antibacterial activity against Enterococcus faecalis after 24 hrs by NCCLS method; assay type: functional; method in brief: as §3
Staphylococcus aureus [9] = experiment: Antibacterial activity against methicillin-sensitive Staphylococcus aureus after 24 hrs by NCCLS method; assay type: functional; method in brief: as §3
Staphylococcus aureus [10] = experiment: Antibacterial activity against methicillin-resistant Staphylococcus aureus infected in Kunming mouse assessed as mouse survival at 40 mg/kg, ig qd treated for 3 consecutive days and measured at day 5 relative to control; assay type: functional; conditions: po, 120 h; method in brief: as §1
Pasteurella multocida = experiment: Antibacterial activity against Pasteurella multocida after 24 hrs by NCCLS method; assay type: functional; method in brief: as §3
Staphylococcus aureus [11] = experiment: Antibacterial activity against methicillin-resistant Staphylococcus aureus infected in Kunming mouse assessed as mouse survival at 40 mg/kg, ig qd treated for 3 consecutive days and measured at day 6 relative to control; assay type: functional; conditions: po, 144 h; method in brief: as §1
Escherichia coli [12] = experiment: Potency index, ratio of MIC for Valnemulin hydrochloride to MIC for test compound for antibacterial activity against Escherichia coli ATCC 11775 after 24 hrs by NCCLS method; assay type: functional, DSM 30083 = JCM 1649 = ATCC 11775

| SMILES | survival at 40 mg/kg (Staphylococcus aureus [1]) [%] | MIC [2] [mg/L] | Activity (Staphylococcus aureus [3]) | ED50 (Staphylococcus aureus [4]) [mg/kg] | MIC (Staphylococcus aureus [5]) [mg/L] | MIC (Escherichia coli [6]) [mg/L] | MIC [7] [mg/L] | MIC (Enterococcus faecium) [mg/L] | survival at 20 mg/kg (Staphylococcus aureus [8]) [%] | MIC (Enterococcus faecalis) [mg/L] | MIC (Staphylococcus aureus [9]) [mg/L] | survival at 40 mg/kg (Staphylococcus aureus [10]) [%] | MIC (Pasteurella multocida) [mg/L] | survival at 40 mg/kg (Staphylococcus aureus [11]) [%] | Ratio (Escherichia coli [12]) |
| --- | --- | --- | --- | --- | --- | --- | --- | --- | --- | --- | --- | --- | --- | --- | --- |
| C=C[C@]1(C)C[C@@H](OC(=O)CSC(C)(C)CNC(=O)[C@H](N)C(C)C)[C@]2(C)[C@H](C)CC[C@]3(CCC(=O)[C@H]32)[C@@H](C)[C@@H]1O.Cl [VALNEMULIN HYDROCHLORIDE] | > 90 | 0.125 | Dose-dependent effect | 13.5 | 0.25 | 32 | 0.25 | 0.125 | 30 | > 64 | 0.25 | 70 | 16 | 80 | – |
| C=C[C@]1(C)C[C@@H](OC(=O)CSc2nc(NC(=O)CN3CCN(c4ccccn4)CC3)c3cc[nH]c3n2)[C@]2(C)[C@H](C)CC[C@]3(CCC(=O)[C@H]32)[C@@H](C)[C@@H]1O | – | 0.5 (≈ 0.685 µM) | – | – | 0.5 (≈ 0.685 µM) | > 64 | 0.5 (≈ 0.685 µM) | 0.25 (≈ 0.342 µM) | – | 64 (≈ 87.7 µM) | 1 (≈ 1.37 µM) | – | > 64 | – | – |
| C=C[C@]1(C)C[C@@H](OC(=O)CSc2nc(NC(=O)CNC3CCCCC3)c3cc[nH]c3n2)[C@]2(C)[C@H](C)CC[C@]3(CCC(=O)[C@H]32)[C@@H](C)[C@@H]1O | – | 0.5 (≈ 0.751 µM) | – | – | 1 (≈ 1.5 µM) | > 64 | 0.5 (≈ 0.751 µM) | 0.5 (≈ 0.751 µM) | – | 64 (≈ 96.1 µM) | 0.5 (≈ 0.751 µM) | – | 64 (≈ 96.1 µM) | – | – |
| C=C[C@]1(C)C[C@@H](OC(=O)CSc2nc(NC(=O)CN3CCC(N(C)C)CC3)c3cc[nH]c3n2)[C@]2(C)[C@H](C)CC[C@]3(CCC(=O)[C@H]32)[C@@H](C)[C@@H]1O | – | 0.5 (≈ 0.719 µM) | – | – | 1 (≈ 1.44 µM) | > 64 | 0.5 (≈ 0.719 µM) | 1 (≈ 1.44 µM) | – | 64 (≈ 92.1 µM) | 0.5 (≈ 0.719 µM) | – | 64 (≈ 92.1 µM) | – | – |
| C=C[C@]1(C)C[C@@H](OC(=O)CSc2nc(NC(=O)CN3CCCCC3)c3cc[nH]c3n2)[C@]2(C)[C@H](C)CC[C@]3(CCC(=O)[C@H]32)[C@@H](C)[C@@H]1O | – | 0.0625 (≈ 0.0959 µM) | – | 19.7 | 0.125 (≈ 0.192 µM) | 64 (≈ 98.2 µM) | 0.125 (≈ 0.192 µM) | 0.125 (≈ 0.192 µM) | – | 32 (≈ 49.1 µM) | 0.0625 (≈ 0.0959 µM) | – | 32 (≈ 49.1 µM) | – | – |
| C=C[C@]1(C)C[C@@H](OC(=O)CSc2nc(NC(=O)CN3CCN(C)CC3)c3cc[nH]c3n2)[C@]2(C)[C@H](C)CC[C@]3(CCC(=O)[C@H]32)[C@@H](C)[C@@H]1O | – | 0.25 (≈ 0.375 µM) | – | – | 1 (≈ 1.5 µM) | > 64 | 0.5 (≈ 0.75 µM) | 0.5 (≈ 0.75 µM) | – | 64 (≈ 96 µM) | 0.125 (≈ 0.187 µM) | – | 32 (≈ 48 µM) | – | – |
| C=C[C@]1(C)C[C@@H](OC(=O)CSc2nc(NC(=O)CN(CC)CC)c3cc[nH]c3n2)[C@]2(C)[C@H](C)CC[C@]3(CCC(=O)[C@H]32)[C@@H](C)[C@@H]1O | – | 0.0625 (≈ 0.0977 µM) | – | 27.7 | 0.0625 (≈ 0.0977 µM) | 16 (≈ 25 µM) | 0.125 (≈ 0.195 µM) | 0.125 (≈ 0.195 µM) | – | 32 (≈ 50 µM) | 0.0625 (≈ 0.0977 µM) | – | 64 (≈ 100 µM) | – | 2 |
| C=C[C@]1(C)C[C@@H](OC(=O)CSc2nc(NC(=O)CN3CCC(c4ccccc4)CC3)c3cc[nH]c3n2)[C@]2(C)[C@H](C)CC[C@]3(CCC(=O)[C@H]32)[C@@H](C)[C@@H]1O | – | 0.25 (≈ 0.343 µM) | – | – | 0.25 (≈ 0.343 µM) | – | 0.25 (≈ 0.343 µM) | – | – | – | 0.25 (≈ 0.343 µM) | – | – | – | – |
